Measurements taken from ChEMBL document CHEMBL3351311 (ACS Med Chem Lett, 2014).
In brackets after ≈: the same amount, converted by molar mass. Each block holds one molecule with its values, some of them ahead of it.

Tests used:
[1] = Drug level in rat brain at 10 mg/kg, po after 30 mins; type: ADME, organism-based; parameters: dose 10 mg/kg, route oral; settings: read-out: Drug uptake
[2] = Plasma concentration in rat at 10 mg/kg, po after 30 mins; type: ADME, organism-based; parameters: dose 10 mg/kg, route oral
[3] = Ratio of drug level in brain to plasma in rat at 10 mg/kg, po after 30 mins; type: ADME, organism-based; parameters: dose 10 mg/kg, route oral; settings: read-out: BPR
[4] = molecular target: T1, cAMP and cAMP-inhibited cGMP 3',5'-cyclic phosphodiesterase 10A (Rattus norvegicus, UniProt Q9QYJ6); assay: Inhibition of rat PDE10A expressed in Sf9 cells incubated for 60 mins using [3H]-cAMP substrate by scintillation counting method
T1 sequence (Q9QYJ6 whole entry): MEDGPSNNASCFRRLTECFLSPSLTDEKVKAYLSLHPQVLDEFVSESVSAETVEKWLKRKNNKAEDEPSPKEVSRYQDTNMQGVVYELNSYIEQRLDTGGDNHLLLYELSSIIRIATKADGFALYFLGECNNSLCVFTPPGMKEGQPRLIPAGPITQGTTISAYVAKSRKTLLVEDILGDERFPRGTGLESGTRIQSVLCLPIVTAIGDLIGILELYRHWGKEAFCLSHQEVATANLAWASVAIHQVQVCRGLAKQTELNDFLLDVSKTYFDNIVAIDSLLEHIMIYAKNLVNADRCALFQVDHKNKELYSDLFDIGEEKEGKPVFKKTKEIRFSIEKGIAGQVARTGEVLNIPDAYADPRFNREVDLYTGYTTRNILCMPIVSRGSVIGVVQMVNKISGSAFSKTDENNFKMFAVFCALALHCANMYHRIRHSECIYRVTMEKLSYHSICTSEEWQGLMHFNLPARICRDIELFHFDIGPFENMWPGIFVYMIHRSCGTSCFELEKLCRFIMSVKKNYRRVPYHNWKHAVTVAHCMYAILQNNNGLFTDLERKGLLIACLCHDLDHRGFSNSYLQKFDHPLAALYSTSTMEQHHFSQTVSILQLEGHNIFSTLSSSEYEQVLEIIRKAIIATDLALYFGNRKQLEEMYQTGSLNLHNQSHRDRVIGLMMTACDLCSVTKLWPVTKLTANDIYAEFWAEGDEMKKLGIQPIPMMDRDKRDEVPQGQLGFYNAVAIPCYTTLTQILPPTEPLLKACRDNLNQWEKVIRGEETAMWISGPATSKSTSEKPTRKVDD

[5] = molecular target: High affinity 3',5'-cyclic-AMP phosphodiesterase 7A (Homo sapiens, UniProt Q13946)
[6] = Half life in Sprague-Dawley rat at 10 mg/kg, sc; type: ADME, organism-based; parameters: dose 10 mg/kg, route subcutaneous; settings: in vivo
Summary of the method: (§1)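 Male Sprague-Dawley rats, fed (n = 3), given 10 mg/kg s.c. as a 1 mg/mL solution in 20% HP-β-CD, pH 7.0. Plasma kinetic parameters are reported as mean (SD).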

[7] = Formulatability in 20% beta-HP-CD at pH 7.0; type: physicochemical; settings: read-out: Activity
Summary of the method: (§2)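 Formulatability in mg/mL, tested in three vehicles: water at pH 3.6, 10% β-HP-CD at pH 3.6, and 20% HP-β-CD at pH 7.0.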

[8] = Ratio of drug level in brain to plasma of Sprague-Dawley rat at 10 mg/kg, sc after 7 hrs; type: ADME, organism-based; parameters: dose 10 mg/kg, route subcutaneous; settings: read-out: BPR
Summary of the method: (§3)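 Male Sprague-Dawley rats, fed (n = 3), dosed 10 mg/kg s.c. at 1 mg/mL in 20% HP-β-CD, pH 7.0. Plasma (ng/mL) and brain (ng/g) levels were measured at 0.5, 1, 2, 4, 7 and 24 h, each with SD. The brain/plasma ratio is computed at each time point.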

[9] = AUC (0 to infinity) in Sprague-Dawley rat at 10 mg/kg, sc; type: ADME, organism-based; parameters: time infinity, dose 10 mg/kg, route subcutaneous; settings: plasma; summary of the method: as §1
[10] = Stability in rat liver microsomes assessed as parent compound remaining after 15 mins; type: ADME; settings: read-out: Stability
Summary of the method: (§4)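 Incubated with human or rat liver microsomes for 15 min. Result is the percent of parent compound remaining.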

[11] = molecular target: cGMP-specific 3',5'-cyclic phosphodiesterase (Homo sapiens, UniProt O76074); assay: Inhibition of human PDE5A3 expressed in Sf9 cells by scintillation counting method
Summary of the method: (§5)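 IC50 values were calculated from experiments each run at eight concentrations.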

[12] = molecular target: Cytochrome P450 3A4 (Homo sapiens, UniProt P08684); assay: Inhibition of CYP3A4 in human liver microsomes; type: ADME
Cytochrome P450 3A4, sequence (P08684 whole entry): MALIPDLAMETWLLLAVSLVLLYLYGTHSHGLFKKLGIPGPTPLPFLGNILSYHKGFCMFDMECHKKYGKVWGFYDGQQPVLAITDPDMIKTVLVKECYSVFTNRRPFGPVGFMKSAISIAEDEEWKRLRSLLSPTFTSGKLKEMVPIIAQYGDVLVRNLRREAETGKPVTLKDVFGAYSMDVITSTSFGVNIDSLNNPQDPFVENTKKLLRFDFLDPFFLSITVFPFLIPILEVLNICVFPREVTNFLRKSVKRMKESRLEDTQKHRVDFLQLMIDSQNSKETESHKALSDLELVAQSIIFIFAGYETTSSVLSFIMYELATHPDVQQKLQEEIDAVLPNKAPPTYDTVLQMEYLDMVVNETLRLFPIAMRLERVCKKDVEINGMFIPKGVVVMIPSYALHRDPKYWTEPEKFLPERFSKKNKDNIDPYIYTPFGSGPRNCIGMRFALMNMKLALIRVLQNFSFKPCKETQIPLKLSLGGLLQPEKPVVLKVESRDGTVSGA
Summary of the method: (§6)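 CYP2C19 and 3A4 were tested in a human liver microsomal CYP inhibition assay, with IC50 determination.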

[13] = molecular target: Dual 3',5'-cyclic-AMP and -GMP phosphodiesterase 11A (Homo sapiens, UniProt Q9HCR9); assay: Inhibition of human PDE11A4 expressed in Sf9 cells by scintillation counting method; summary of the method: as §5
Dual 3',5'-cyclic-AMP and -GMP phosphodiesterase 11A, sequence (Q9HCR9 whole entry): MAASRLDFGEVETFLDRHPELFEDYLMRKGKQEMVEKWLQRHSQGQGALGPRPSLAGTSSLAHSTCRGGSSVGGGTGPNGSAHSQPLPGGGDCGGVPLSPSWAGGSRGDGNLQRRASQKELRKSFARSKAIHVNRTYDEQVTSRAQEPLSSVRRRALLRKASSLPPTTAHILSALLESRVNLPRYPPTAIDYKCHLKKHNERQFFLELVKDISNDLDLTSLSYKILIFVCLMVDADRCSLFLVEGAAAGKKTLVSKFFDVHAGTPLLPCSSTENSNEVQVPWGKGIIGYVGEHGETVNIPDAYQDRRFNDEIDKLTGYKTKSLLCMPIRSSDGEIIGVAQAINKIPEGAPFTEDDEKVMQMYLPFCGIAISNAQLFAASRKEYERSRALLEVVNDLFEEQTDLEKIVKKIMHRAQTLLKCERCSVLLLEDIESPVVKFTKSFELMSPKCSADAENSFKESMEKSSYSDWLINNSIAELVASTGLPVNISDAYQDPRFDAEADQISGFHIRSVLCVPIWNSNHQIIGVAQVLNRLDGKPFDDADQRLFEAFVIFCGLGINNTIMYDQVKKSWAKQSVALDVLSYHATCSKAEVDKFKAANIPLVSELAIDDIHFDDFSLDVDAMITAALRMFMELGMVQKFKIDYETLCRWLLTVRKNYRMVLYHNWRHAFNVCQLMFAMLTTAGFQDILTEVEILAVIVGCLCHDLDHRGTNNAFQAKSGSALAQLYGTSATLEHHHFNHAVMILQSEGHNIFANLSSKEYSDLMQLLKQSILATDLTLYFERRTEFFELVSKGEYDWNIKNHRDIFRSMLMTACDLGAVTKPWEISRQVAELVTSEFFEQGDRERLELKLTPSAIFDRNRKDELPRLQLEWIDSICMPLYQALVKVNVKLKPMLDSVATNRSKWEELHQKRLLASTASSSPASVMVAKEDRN

[14] = Volume of distribution at steady state in Sprague-Dawley rat at 2.5 mg/kg, iv; type: ADME, organism-based; parameters: dose 2.5 mg/kg, route intravenous; settings: in vivo, read-out: Vdss
Summary of the method: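 Rats received an intravenous injection at 2.5 mg/kg. Plasma kinetics were followed and parameters reported as mean (SD).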

[15] = molecular target: Dual specificity calcium/calmodulin-dependent 3',5'-cyclic nucleotide phosphodiesterase 1A (Homo sapiens, UniProt P54750); assay: Inhibition of human PDE1A by scintillation counting method; summary of the method: as §5
Dual specificity calcium/calmodulin-dependent 3',5'-cyclic nucleotide phosphodiesterase 1A, sequence (P54750 whole entry): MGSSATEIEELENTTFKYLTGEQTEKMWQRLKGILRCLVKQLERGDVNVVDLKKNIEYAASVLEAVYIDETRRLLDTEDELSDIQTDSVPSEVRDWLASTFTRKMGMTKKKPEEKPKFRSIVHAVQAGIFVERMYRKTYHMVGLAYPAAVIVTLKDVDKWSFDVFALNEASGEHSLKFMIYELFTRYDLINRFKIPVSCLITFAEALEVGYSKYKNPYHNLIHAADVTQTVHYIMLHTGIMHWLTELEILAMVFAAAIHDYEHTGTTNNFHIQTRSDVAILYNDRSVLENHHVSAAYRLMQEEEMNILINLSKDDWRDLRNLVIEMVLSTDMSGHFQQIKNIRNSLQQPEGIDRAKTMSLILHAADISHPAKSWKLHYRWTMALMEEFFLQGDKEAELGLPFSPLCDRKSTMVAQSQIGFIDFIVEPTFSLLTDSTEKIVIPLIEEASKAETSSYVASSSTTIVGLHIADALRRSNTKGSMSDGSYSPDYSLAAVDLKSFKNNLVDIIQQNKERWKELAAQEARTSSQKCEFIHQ

[16] = Unbound fraction in Sprague-Dawley rat plasma at 10 mg/kg, sc; type: ADME, organism-based; parameters: dose 10 mg/kg, route subcutaneous
[17] = tested on: Rattus norvegicus; assay: Increase in cGMP levels in Wistar rat striatum at 10 mg/kg, sc after 1 hr; type: functional; settings: route subcutaneous
Summary of the method: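 Rats were dosed 10 mg/kg s.c., and striatal cGMP was measured 1 h later against vehicle-dosed animals. Five independent experiments were run (n = 4–5 each), reported as % of vehicle with range.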

[18] = Ratio of drug level in brain to plasma of Sprague-Dawley rat at 10 mg/kg, sc after 2 hrs; type: ADME, organism-based; parameters: dose 10 mg/kg, route subcutaneous; settings: read-out: BPR; summary of the method: as §3
[19] = tested on: Rattus norvegicus; assay: In-vivo occupancy at PDE2 in sc dosed Wistar rat brain using [3H]labeled compound in presence of 2.5 mg/kg, sc PDE10 inhibitor MP10; type: functional, organism-based; parameters: dose 2.5 mg/kg, route subcutaneous
Summary of the method: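 Male Wistar rats (n = 3 per dose) were dosed s.c., co-administered with MP10 at 2.5 mg/kg s.c. Ex vivo autoradiography was done on brain slices with the tritiated compound. Occupancy is the inhibition of specific [3H] binding relative to vehicle-treated animals, and ED50 was derived against dose.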

[20] = molecular target: High affinity cGMP-specific 3',5'-cyclic phosphodiesterase 9A (Homo sapiens, UniProt O76083)
High affinity cGMP-specific 3',5'-cyclic phosphodiesterase 9A, sequence (O76083 whole entry): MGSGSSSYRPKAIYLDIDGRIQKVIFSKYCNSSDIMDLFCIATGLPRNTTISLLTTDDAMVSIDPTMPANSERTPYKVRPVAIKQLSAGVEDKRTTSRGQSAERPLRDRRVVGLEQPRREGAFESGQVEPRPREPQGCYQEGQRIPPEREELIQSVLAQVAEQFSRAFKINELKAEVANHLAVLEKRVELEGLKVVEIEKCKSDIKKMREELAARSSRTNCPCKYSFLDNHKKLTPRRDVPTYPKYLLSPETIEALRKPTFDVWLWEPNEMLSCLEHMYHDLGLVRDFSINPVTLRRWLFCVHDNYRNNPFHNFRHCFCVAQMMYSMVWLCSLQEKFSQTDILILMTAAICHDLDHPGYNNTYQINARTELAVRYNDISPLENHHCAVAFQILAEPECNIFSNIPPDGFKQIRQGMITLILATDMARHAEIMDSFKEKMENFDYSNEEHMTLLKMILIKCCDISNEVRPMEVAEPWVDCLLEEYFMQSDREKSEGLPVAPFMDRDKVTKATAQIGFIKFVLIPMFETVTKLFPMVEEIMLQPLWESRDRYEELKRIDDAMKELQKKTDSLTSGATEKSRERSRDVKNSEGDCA

[21] = tested on: Brain; assay: Drug level in Sprague-Dawley rat brain at 10 mg/kg, sc after 24 hrs; type: ADME, organism-based; parameters: dose 10 mg/kg, route subcutaneous; settings: in vivo, BLD = below limit of detection; summary of the method: as §3
[22] = Formulatability in water at pH 3.6; type: physicochemical; settings: read-out: Activity; summary of the method: as §2
[23] = AUC (0 to infinity) in Sprague-Dawley rat at 2.5 mg/kg, iv; type: ADME, organism-based; parameters: time infinity, dose 2.5 mg/kg, route intravenous; settings: plasma
Summary of the method: (§7)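 Rats received 2.5 mg/kg i.v. Plasma kinetic parameters (t1/2, Cl, Vdss, AUC0-inf) are reported as mean (SD).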

[24] = molecular target: 3',5'-cyclic-AMP phosphodiesterase 4D (Homo sapiens, UniProt Q08499); assay: Inhibition of human PDE4D by scintillation counting method; summary of the method: as §5
3',5'-cyclic-AMP phosphodiesterase 4D, sequence (Q08499 whole entry): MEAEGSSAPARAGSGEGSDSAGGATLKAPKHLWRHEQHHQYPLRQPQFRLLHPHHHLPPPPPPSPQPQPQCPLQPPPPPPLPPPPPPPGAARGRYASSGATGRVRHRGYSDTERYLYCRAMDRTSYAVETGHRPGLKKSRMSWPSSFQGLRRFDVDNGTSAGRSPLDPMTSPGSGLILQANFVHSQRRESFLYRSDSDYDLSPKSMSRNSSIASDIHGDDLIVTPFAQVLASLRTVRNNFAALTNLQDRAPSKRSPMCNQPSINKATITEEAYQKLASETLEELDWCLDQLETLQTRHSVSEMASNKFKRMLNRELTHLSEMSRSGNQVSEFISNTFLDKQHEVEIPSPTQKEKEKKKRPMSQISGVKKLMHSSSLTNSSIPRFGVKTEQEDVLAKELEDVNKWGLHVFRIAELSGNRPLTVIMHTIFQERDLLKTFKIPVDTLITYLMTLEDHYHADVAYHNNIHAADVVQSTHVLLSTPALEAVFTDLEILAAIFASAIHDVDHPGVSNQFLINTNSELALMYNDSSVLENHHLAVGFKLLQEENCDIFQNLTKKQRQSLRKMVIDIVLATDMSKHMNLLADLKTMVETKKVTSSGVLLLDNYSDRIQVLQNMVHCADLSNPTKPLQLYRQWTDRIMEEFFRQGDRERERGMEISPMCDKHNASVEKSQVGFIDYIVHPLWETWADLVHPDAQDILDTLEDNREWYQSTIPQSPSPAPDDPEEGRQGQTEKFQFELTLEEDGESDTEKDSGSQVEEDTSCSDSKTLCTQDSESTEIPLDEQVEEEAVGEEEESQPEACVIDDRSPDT

[25] = Unbound fraction in Sprague-Dawley rat brain at 10 mg/kg, sc; type: ADME, organism-based; parameters: dose 10 mg/kg, route subcutaneous
[26] = tested on: Salmonella typhimurium; assay: Mutagenicity in Salmonella typhimurium at <125 ug/mL by Ames-2 test; type: toxicity, organism-based; settings: salmonella enterica subsp. enterica serovar typhimurium
Summary of the method: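 In vitro colorimetric bacterial mutagenicity assay, adapted from the AMESII Mutagenicity Assay kit.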

[27] = Formulatability in 10% beta-HP-CD at pH 3.6; type: physicochemical; settings: read-out: Activity; summary of the method: as §2
[28] = molecular target: Cytochrome P450 2C19 (Homo sapiens, UniProt P33261); assay: Inhibition of CYP2C19 in human liver microsomes; type: ADME; summary of the method: as §6
Cytochrome P450 2C19, sequence (P33261 whole entry): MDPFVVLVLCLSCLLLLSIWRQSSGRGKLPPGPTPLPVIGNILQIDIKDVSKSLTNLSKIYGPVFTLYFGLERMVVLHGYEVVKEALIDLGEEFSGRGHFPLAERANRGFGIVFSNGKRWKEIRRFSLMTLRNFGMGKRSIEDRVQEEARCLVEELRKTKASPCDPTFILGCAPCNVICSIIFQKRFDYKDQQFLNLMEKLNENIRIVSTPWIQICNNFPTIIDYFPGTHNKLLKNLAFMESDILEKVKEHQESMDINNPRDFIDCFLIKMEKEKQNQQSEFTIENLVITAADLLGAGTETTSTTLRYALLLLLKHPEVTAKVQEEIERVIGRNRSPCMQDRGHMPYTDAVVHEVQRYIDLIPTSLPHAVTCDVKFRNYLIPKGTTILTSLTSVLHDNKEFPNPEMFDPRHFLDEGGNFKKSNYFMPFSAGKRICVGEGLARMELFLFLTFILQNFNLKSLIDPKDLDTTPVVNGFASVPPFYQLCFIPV

[29] = Tmax in Sprague-Dawley rat at 10 mg/kg, sc; type: ADME, organism-based; parameters: dose 10 mg/kg, route subcutaneous; settings: in vivo
Summary of the method: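 Fed male Sprague-Dawley rats (n = 3) were dosed subcutaneously at 10 mg/kg, formulated at 1 mg/mL in 20% HP-β-CD, pH 7.0. Plasma kinetics were followed and reported as mean (SD).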

[30] = Ratio of drug level in brain to plasma of Sprague-Dawley rat at 10 mg/kg, sc after 1 hr; type: ADME, organism-based; parameters: dose 10 mg/kg, route subcutaneous; settings: read-out: BPR; summary of the method: as §3
[31] = Half life in Sprague-Dawley rat at 2.5 mg/kg, iv; type: ADME, organism-based; parameters: dose 2.5 mg/kg, route intravenous; settings: in vivo; summary of the method: as §7
[32] = Stability in human liver microsomes assessed as parent compound remaining after 15 mins; type: ADME; settings: read-out: Stability; summary of the method: as §4
[33] = tested on: Plasma; assay: Plasma concentration in Sprague-Dawley rat at 10 mg/kg, sc after 24 hrs; type: ADME, organism-based; parameters: dose 10 mg/kg, route subcutaneous; settings: in vivo, BLD = below limit of detection; summary of the method: as §3
[34] = Clearance in Sprague-Dawley rat at 2.5 mg/kg, iv; type: ADME, organism-based; parameters: dose 2.5 mg/kg, route intravenous; settings: in vivo; summary of the method: as §7
[35] = Cmax in Sprague-Dawley rat at 10 mg/kg, sc; type: ADME, organism-based; parameters: dose 10 mg/kg, route subcutaneous; settings: in vivo; summary of the method: as §1
[36] = molecular target: cGMP-inhibited 3',5'-cyclic phosphodiesterase 3B (Homo sapiens, UniProt Q13370); assay: Inhibition of human PDE3B by scintillation counting method; summary of the method: as §5
cGMP-inhibited 3',5'-cyclic phosphodiesterase 3B, sequence (Q13370 whole entry): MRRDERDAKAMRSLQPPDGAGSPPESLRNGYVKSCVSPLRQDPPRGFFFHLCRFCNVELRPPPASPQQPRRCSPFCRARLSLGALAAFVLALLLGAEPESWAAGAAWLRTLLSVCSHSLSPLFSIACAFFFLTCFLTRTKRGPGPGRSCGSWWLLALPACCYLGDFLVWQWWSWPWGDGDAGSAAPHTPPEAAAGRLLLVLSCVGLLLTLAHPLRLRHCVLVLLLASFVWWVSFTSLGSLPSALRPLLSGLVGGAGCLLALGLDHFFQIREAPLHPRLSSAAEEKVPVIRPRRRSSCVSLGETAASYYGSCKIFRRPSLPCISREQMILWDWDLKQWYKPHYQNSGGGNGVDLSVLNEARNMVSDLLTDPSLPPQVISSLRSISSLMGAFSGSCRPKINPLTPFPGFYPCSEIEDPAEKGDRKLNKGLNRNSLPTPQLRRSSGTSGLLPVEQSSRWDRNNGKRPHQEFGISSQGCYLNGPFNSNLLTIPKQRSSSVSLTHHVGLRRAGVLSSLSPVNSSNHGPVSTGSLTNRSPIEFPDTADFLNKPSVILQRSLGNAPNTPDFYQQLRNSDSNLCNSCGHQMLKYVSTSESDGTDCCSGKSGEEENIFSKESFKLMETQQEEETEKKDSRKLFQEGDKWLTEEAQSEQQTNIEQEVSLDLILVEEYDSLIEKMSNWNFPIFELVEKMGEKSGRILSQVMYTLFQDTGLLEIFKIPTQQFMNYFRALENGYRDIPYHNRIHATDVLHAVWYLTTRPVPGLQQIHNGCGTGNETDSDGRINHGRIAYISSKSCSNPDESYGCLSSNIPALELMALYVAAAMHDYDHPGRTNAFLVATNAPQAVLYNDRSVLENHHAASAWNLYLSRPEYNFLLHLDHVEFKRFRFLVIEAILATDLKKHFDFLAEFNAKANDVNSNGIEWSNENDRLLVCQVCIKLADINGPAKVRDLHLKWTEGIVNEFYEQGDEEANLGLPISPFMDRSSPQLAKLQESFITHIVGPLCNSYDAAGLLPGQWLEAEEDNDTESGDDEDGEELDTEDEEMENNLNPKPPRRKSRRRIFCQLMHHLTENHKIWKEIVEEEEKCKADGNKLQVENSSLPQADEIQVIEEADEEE

[37] = Ratio of drug level in brain to plasma of Sprague-Dawley rat at 10 mg/kg, sc after 4 hrs; type: ADME, organism-based; parameters: dose 10 mg/kg, route subcutaneous; settings: read-out: BPR; summary of the method: as §3
[38] = tested on: Rattus norvegicus; assay: Effect on cAMP levels in Wistar rat striatum at 10 mg/kg, sc after 1 hr; type: functional; settings: route subcutaneous
[39] = Ratio of drug level in brain to plasma of Sprague-Dawley rat at 10 mg/kg, sc after 0.5 hrs; type: ADME, organism-based; parameters: dose 10 mg/kg, route subcutaneous; settings: read-out: BPR; summary of the method: as §3
[40] = molecular target: Phosphodiesterase 6; assay: Inhibition of human PDE6AB expressed in Sf9 cells by scintillation counting method; summary of the method: as §5
[41] = tested on: Plasma; assay: Free drug concentration in Sprague-Dawley rat brain at 10 mg/kg, sc after 1 hr; type: ADME, organism-based; parameters: dose 10 mg/kg, route subcutaneous; settings: in vivo
Summary of the method: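 Free brain level at 1 h after a 10 mg/kg s.c. dose. Total brain concentration was corrected with the measured unbound brain fraction (Fub) and the unbound fraction to plasma proteins (Fup).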

[42] = Selectivity index, ratio of IC50 for rat PDE10A to IC50 for human PDE2A

Compound: COc1ccc(Cl)c(-c2nnc3c(C)nc4ccc(CN5CCOCC5)cc4n23)c1
- IC50 [4]: 0.106 µM

Compound: Cc1nc2ccc(CN3CCOCC3)cc2n2c(-c3cncc(OC(C)C)c3)nnc12
- IC50 [4]: > 10 µM

Compound: CCCCOc1cncc(-c2nnc3c(C)nc4ccc(CN5CCOCC5)cc4n23)c1
- IC50 [5]: > 10 µM
- half-life [6]: 60 min
- solubility [7]: 16 mg/mL (≈ 37 mM)
- Kp at 7 h [8]: 0.93
- AUC(0-inf) [9]: 1670 ng·h/mL
- remaining at 0.25 h [10]: 0%
- IC50 [11]: > 10 µM
- IC50 [12]: > 10 µM
- IC50 [13]: 2.14 µM
- Vd [14]: 2.7 L/kg
- IC50 [15]: > 10 µM
- fraction unbound [16]: 0.31
- Activity [17]: 251%
- Kp at 2 h [18]: 1.1
- EC50 [19]: 0.021 µM
- ED50 ([19]; sc, route subcutaneous): 4.3 mg/kg
- IC50 [20]: > 10 µM
- Drug uptake [21]: BLD
- solubility [22]: 4 mg/mL (≈ 9.25 mM)
- AUC(0-inf) [23]: 305 ng·h/mL
- IC50 [24]: > 10 µM
- fraction unbound [25]: 0.14
- Activity [26]: Non-toxic
- solubility [27]: 15 mg/mL (≈ 34.7 mM)
- IC50 [28]: > 10 µM
- Tmax [29]: 40.2 min
- Kp at 1 h [30]: 1.1
- half-life [31]: 18.6 min
- remaining at 0.25 h [32]: 0%
- Cp [33]: BLD
- clearance [34]: 130 mL/min/kg
- Cmax [35]: 658 ng/mL
- IC50 [36]: > 10 µM
- Kp at 4 h [37]: 1.1
- Activity [38]: 109%
- Kp at 0.5 h [39]: 1.4
- IC50 [40]: > 10 µM
- Drug uptake(free) [41]: 67 nM

Second part, the molecule after the results:

- concentration at 0.5 h [1]: 3.6 ng/g
- concentration at 0.5 h [2]: 72.9 ng/mL
- Kp at 0.5 h [3]: 0.05
Compound: COc1ccc(Cc2nn3c([C@@H](CCCc4ccccc4)[C@@H](C)O)nc(C)c3c(=O)[nH]2)cc1OC

- Ratio IC50 [42]: 13
Compound: Cc1nc2ccc(CN3CCOCC3)cc2n2c(-c3ccccc3Cl)nnc12
